Measurements: ChEMBL document CHEMBL1149635, “New chemical tools for investigating human mitotic kinesin Eg5” (Bioorg Med Chem, 2007)

What follows are compounds tested against T1, Kinesin-like protein KIF11 (Homo sapiens, UniProt P52732) (assay: Inhibition of microtubule-stimulated Eg5 ATPase activity expressed in Escherichia coli after 12 hrs). Conditions: not given.
T1 sequence (P52732 whole entry): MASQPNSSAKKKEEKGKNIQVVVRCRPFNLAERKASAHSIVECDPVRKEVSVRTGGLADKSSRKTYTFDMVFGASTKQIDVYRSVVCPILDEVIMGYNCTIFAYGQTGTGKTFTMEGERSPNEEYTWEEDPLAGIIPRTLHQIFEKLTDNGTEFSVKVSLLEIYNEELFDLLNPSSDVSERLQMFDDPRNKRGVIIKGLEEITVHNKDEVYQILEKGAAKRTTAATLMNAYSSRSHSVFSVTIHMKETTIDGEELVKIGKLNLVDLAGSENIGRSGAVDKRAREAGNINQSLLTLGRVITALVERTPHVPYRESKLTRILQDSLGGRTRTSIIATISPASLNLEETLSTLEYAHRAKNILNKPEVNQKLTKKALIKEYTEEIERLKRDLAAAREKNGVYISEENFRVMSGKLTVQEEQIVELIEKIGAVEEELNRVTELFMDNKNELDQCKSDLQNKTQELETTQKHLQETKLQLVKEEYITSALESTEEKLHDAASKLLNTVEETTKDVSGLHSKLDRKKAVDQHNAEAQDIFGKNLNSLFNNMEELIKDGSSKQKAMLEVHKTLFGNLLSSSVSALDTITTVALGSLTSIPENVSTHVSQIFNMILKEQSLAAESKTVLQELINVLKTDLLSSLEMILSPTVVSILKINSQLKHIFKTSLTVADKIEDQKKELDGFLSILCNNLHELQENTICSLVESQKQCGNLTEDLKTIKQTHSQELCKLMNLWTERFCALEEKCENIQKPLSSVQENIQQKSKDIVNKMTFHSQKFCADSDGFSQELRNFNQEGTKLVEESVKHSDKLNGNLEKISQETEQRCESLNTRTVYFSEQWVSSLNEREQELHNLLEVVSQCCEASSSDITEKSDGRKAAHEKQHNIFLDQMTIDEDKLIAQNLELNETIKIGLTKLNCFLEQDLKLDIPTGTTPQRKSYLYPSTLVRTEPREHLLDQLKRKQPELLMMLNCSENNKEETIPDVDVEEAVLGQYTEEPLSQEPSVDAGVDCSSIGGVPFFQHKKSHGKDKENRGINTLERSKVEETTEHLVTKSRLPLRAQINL
Type: functional

SMILES	IC50 [µM]
CC1=C(C(=O)OCCOCCOC(=O)C2=C(C)NC(=S)NC2c2cccc(O)c2)C(c2cccc(O)c2)NC(=S)N1 (configuration not stated)	24
CC1=C(C(=O)NCCOCCOCCN=[N+]=[N-])C(c2cccc(O)c2)NC(=S)N1 (configuration not stated)	69.1
CCOC(=O)C1=C(C)NC(=[Se])NC1c1cccc(O)c1 (configuration not stated)	23
CC1=C(C(=O)O)C(c2cccc(O)c2)NC(=S)N1 (configuration not stated)	72.2
CC1=C(C(=O)NCCOCCOCCN)C(c2cccc(O)c2)NC(=S)N1 (configuration not stated)	18.3
CC1=C(C(=O)c2ccco2)C(c2cccc(O)c2)NC(=S)N1 (configuration not stated)	3
CC(=O)SCCOCCOC(=O)C1=C(C)NC(=S)NC1c1cccc(O)c1 (configuration not stated)	11.5
CC1=C(C(=O)OCCOCCS)C(c2cccc(O)c2)NC(=S)N1 (configuration not stated)	5.5
CCNC(=O)C1=C(C)NC(=S)NC1c1cccc(O)c1 (configuration not stated)	82.3
CC1=C(C(=O)OCCOCCO)C(c2cccc(O)c2)NC(=S)N1 (configuration not stated)	21
CCOC(=O)C1=C(C)NC(=S)NC1c1cccc(O)c1 (configuration not stated) [MONASTROL]	12.3
CC1=C(C(=O)OCCOCCOCCOCCO)C(c2cccc(O)c2)NC(=S)N1 (configuration not stated)	62.5

These compounds were tested on HeLa (assay: Cell cycle arrest in human HeLa cells assessed as 4N DNA content at 25 uM after 24 hrs). Conditions: not given.
Type: functional
How it was run: (§1)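 HeLa cells exposed 24 h; two-dimensional flow cytometry with MPM-2 antibody (mitosis-specific phosphoepitopes, FITC-conjugated secondary) and propidium iodide for DNA content; 10,000 events per sample, aggregates gated out; 4N population and fraction MPM-2 positive scored.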

SMILES	Activity [%]
CC1=C(C(=O)c2ccco2)C(c2cccc(O)c2)NC(=S)N1 (configuration not stated)	72

Each compound was assayed on HeLa (assay: Induction of monoastral spindles in HeLa cells at 50 uM after 7 hrs). Conditions: not given.
Type: functional, Homo sapiens
How it was run: (§2)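 Fixed 1% paraformaldehyde-PBS 37 °C 3 min, then methanol −20 °C 5 min; anti-β-tubulin plus FITC secondary, propidium iodide counterstain. Monoastral spindles counted as percentage of mitotic cells; <25% deemed not significant.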

SMILES	Activity [%]
CC1=C(C(=O)OCCOCCOC(=O)C2=C(C)NC(=S)NC2c2cccc(O)c2)C(c2cccc(O)c2)NC(=S)N1 (configuration not stated)	<25
CC1=C(C(=O)NCCOCCOCCN=[N+]=[N-])C(c2cccc(O)c2)NC(=S)N1 (configuration not stated)	<25
CC1=C(C(=O)O)C(c2cccc(O)c2)NC(=S)N1 (configuration not stated)	<25
CC1=C(C(=O)NCCOCCOCCN)C(c2cccc(O)c2)NC(=S)N1 (configuration not stated)	<25
CC1=C(C(=O)c2ccco2)C(c2cccc(O)c2)NC(=S)N1 (configuration not stated)	96.8
CC(=O)SCCOCCOC(=O)C1=C(C)NC(=S)NC1c1cccc(O)c1 (configuration not stated)	<25
CC1=C(C(=O)OCCOCCS)C(c2cccc(O)c2)NC(=S)N1 (configuration not stated)	<25
CCNC(=O)C1=C(C)NC(=S)NC1c1cccc(O)c1 (configuration not stated)	<25
CC1=C(C(=O)OCCOCCO)C(c2cccc(O)c2)NC(=S)N1 (configuration not stated)	<25
CCOC(=O)C1=C(C)NC(=S)NC1c1cccc(O)c1 (configuration not stated) [MONASTROL]	45.5
CC1=C(C(=O)OCCOCCOCCOCCO)C(c2cccc(O)c2)NC(=S)N1 (configuration not stated)	<25

These compounds were tested on HeLa (assay: Cell cycle arrest in human HeLa cells assessed as 4N DNA content at 100 uM after 24 hrs). Conditions: not given.
Type: functional
How it was run: as §1

SMILES	Activity [%]
CC1=C(C(=O)c2ccco2)C(c2cccc(O)c2)NC(=S)N1 (configuration not stated)	77
CCOC(=O)C1=C(C)NC(=S)NC1c1cccc(O)c1 (configuration not stated) [MONASTROL]	48

What follows are compounds tested on HeLa (assay: Induction of monoastral spindles in HeLa cells after 7 hrs). Conditions: Homo sapiens.
Type: functional, cell-based
How it was run: as §2

SMILES	IC50 [µM]
CC1=C(C(=O)c2ccco2)C(c2cccc(O)c2)NC(=S)N1 (configuration not stated)	9.2
CCOC(=O)C1=C(C)NC(=S)NC1c1cccc(O)c1 (configuration not stated) [MONASTROL]	51.3

These compounds were tested on HeLa (assay: Induction of monoastral spindles in HeLa cells at 100 uM after 7 hrs). Conditions: not given.
Type: functional, Homo sapiens
How it was run: as §2

SMILES	Activity [%]
CC1=C(C(=O)OCCOCCOC(=O)C2=C(C)NC(=S)NC2c2cccc(O)c2)C(c2cccc(O)c2)NC(=S)N1 (configuration not stated)	11.4
CC1=C(C(=O)NCCOCCOCCN=[N+]=[N-])C(c2cccc(O)c2)NC(=S)N1 (configuration not stated)	14.9
CCOC(=O)C1=C(C)NC(=[Se])NC1c1cccc(O)c1 (configuration not stated)	33.2
CC1=C(C(=O)O)C(c2cccc(O)c2)NC(=S)N1 (configuration not stated)	15.5
CC1=C(C(=O)NCCOCCOCCN)C(c2cccc(O)c2)NC(=S)N1 (configuration not stated)	15.8
CC(=O)SCCOCCOC(=O)C1=C(C)NC(=S)NC1c1cccc(O)c1 (configuration not stated)	32.5
CC1=C(C(=O)OCCOCCS)C(c2cccc(O)c2)NC(=S)N1 (configuration not stated)	15.2
CCNC(=O)C1=C(C)NC(=S)NC1c1cccc(O)c1 (configuration not stated)	17.8
CC1=C(C(=O)OCCOCCO)C(c2cccc(O)c2)NC(=S)N1 (configuration not stated)	50.5
CCOC(=O)C1=C(C)NC(=S)NC1c1cccc(O)c1 (configuration not stated) [MONASTROL]	94.4
CC1=C(C(=O)OCCOCCOCCOCCO)C(c2cccc(O)c2)NC(=S)N1 (configuration not stated)	16.8

Each compound was assayed against T1, Kinesin-like protein KIF11 (assay: Inhibition of Eg5 ATPase activity expressed in Escherichia coli after 12 hrs). Conditions: not given.
Type: functional

SMILES	IC50 [µM]
CC1=C(C(=O)OCCOCCOC(=O)C2=C(C)NC(=S)NC2c2cccc(O)c2)C(c2cccc(O)c2)NC(=S)N1 (configuration not stated)	10
CC1=C(C(=O)NCCOCCOCCN=[N+]=[N-])C(c2cccc(O)c2)NC(=S)N1 (configuration not stated)	39
CCOC(=O)C1=C(C)NC(=[Se])NC1c1cccc(O)c1 (configuration not stated)	11.5
CC1=C(C(=O)O)C(c2cccc(O)c2)NC(=S)N1 (configuration not stated)	32
CC1=C(C(=O)NCCOCCOCCN)C(c2cccc(O)c2)NC(=S)N1 (configuration not stated)	22
CC1=C(C(=O)c2ccco2)C(c2cccc(O)c2)NC(=S)N1 (configuration not stated)	1.5
CC(=O)SCCOCCOC(=O)C1=C(C)NC(=S)NC1c1cccc(O)c1 (configuration not stated)	4.5
CC1=C(C(=O)OCCOCCS)C(c2cccc(O)c2)NC(=S)N1 (configuration not stated)	4
CCNC(=O)C1=C(C)NC(=S)NC1c1cccc(O)c1 (configuration not stated)	23
CC1=C(C(=O)OCCOCCO)C(c2cccc(O)c2)NC(=S)N1 (configuration not stated)	9.5
CCOC(=O)C1=C(C)NC(=S)NC1c1cccc(O)c1 (configuration not stated) [MONASTROL]	6.1
CC1=C(C(=O)OCCOCCOCCOCCO)C(c2cccc(O)c2)NC(=S)N1 (configuration not stated)	23

The compounds below were run against T1, Kinesin-like protein KIF11 (assay: Inhibition of Eg5 ATPase activity expressed in Escherichia coli after 12 hrs). Conditions: not given.

SMILES	IC50 [µM]
CCOC(=O)C1=C(C)NC(=S)NC1c1cccc(O)c1 (configuration not stated) [MONASTROL]	6.1
